Measured values from ChEMBL document CHEMBL3232756, “Synthesis and biological evaluation of N-dehydrodipeptidyl-N,N'-dicyclohexylurea analogs” (Eur J Med Chem, 2014).
pIC50: −log10 of the molar value. In brackets after ≈: the same amount, converted by molar mass.

Legend:
Aspergillus niger [1] = assay: Antimicrobial activity against Aspergillus niger MTCC 292 at 500 ug/ml after 24 hrs by cup plate method; format: functional; conditions: MTCC 292, 24 h, read-out: DIZ
Candida albicans [2] = assay: Antimicrobial activity against Candida albicans MTCC 227 at 500 ug/ml after 24 hrs by cup plate method; format: functional; conditions: MTCC 227, 24 h, read-out: DIZ
Mus musculus [3] = assay: Analgesic activity in Swiss albino mouse assessed as inhibition of acetic acid-induced writhing response at 100 mg/kg, po administered 1 hr before acetic acid challenge after 5 mins; format: functional
Brain = assay: Antioxidant activity against lipid peroxidation in Wister rat brain homogenates assessed as thiobarbituric acid reactive substance formation after 30 mins by spectrophotometer analysis; format: functional, tissue-based; conditions: 0.5 h
Outline: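 Whole brain minus cerebellum from overnight-fasted rats of either sex, 200–220 g. Homogenized 10% w/v in 0.15 M KCl and spun at 800 rpm for 10 min. Reaction incubated 37 °C for 30 min, then TBA:TCA (1:1) and BHT added, heated 80 °C for 20 min, cooled, centrifuged, A532 read.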

[4] = Cytotoxicity against brine shrimps larvae assessed as mortality after 24 hrs; format: organism-based; conditions: artemia, in vivo; read-out: ED50
Outline: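 Shrimp eggs were hatched in filtered artificial sea water (38 g sea salt/L) in a divided tank. Larvae were exposed in vials at several concentrations under a lamp, and survivors were counted 24 h later. ED50 and 95% confidence intervals were derived from % larvae surviving by Finney probit analysis.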

Escherichia coli [5] = assay: Antimicrobial activity against Escherichia coli ESS 2231 at 0.02 ml of 1 mg/ml after 24 hrs by cup plate method; format: functional; conditions: ESS 2231, 24 h, read-out: DIZ
Outline: (§1)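 Cup-plate diffusion on Mueller-Hinton/nutrient agar swab-streaked with suspension, 6 mm cups bored. Each compound at 1 mg/ml in DMSO, 0.02 ml per cup; DMSO as solvent control. Amoxicillin for bacteria and fluconazole for fungi at 200 and 500 respectively as references. Incubation 37 °C for 24 h. Inhibition zone diameter in mm, triplicate, mean ± SD.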

[6] = tested on: Radical scavenging activity; assay: Antioxidant activity assessed as DPPH radical scavenging activity after 20 to 30 mins; format: functional
Outline: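 Test solution (2 ml at 25, 50, 75, 100, 125) mixed with 2 ml ethanolic DPPH, held in the dark at ambient temperature 20–30 min, then A517 read against an ethanol blank. Tocopherol used as standard. % scavenging = (Acontrol−Atest)/Acontrol×100, run in triplicate. IC50 read graphically from the % scavenging versus concentration plot.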

Staphylococcus aureus [7] = assay: Antimicrobial activity against Staphylococcus aureus MTCC 96 at 0.02 ml of 1 mg/ml after 24 hrs by cup plate method; format: functional; conditions: MTCC 96, 24 h, read-out: DIZ; outline: as §1
Pseudomonas aeruginosa [8] = assay: Antimicrobial activity against Pseudomonas aeruginosa MTCC 1688 at 0.02 ml of 1 mg/ml after 24 hrs by cup plate method; format: functional; conditions: MTCC 1688, 24 h, read-out: DIZ; outline: as §1
Rattus norvegicus = assay: Antiinflammatory activity in Wister rat assessed as inhibition of carrageenan-induced paw edema at 100 mg/kg, po administered 1 hr before carrageenan challenge measured after 3 hrs by plethysmograph analysis; format: functional
Outline: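 Rats of either sex, 150–220 g, food withheld 4 h. Compound or diclofenac sodium 100 mg/kg p.o., or 0.5% sodium CMC at 10 ml/kg as vehicle control, given 1 h before 0.05 ml of 1% carrageenan subplantar into the right hind paw. Paw volume read by water-displacement plethysmograph at 0, 30, 60, 120 and 180 min. % edema inhibition = 100(1−Vt/Vc); n=5, control n=6; ANOVA/Dunnett.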

[9] = Antioxidant activity assessed as hydroxyl radical scavenging activity after 15 mins; format: functional
Outline: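 Deoxyribose degradation mix: 2-deoxy-2-ribose 2.8 mM, KH2PO4–KOH 20 mM pH 7.4, FeCl3, EDTA, H2O2 1.0 mM, ascorbic acid, plus compound in methanol. Incubated 1 h at 37 °C. A 0.5 ml aliquot taken with 1 ml 2.8% TCA and 1 ml 1% TBA, heated 90 °C for 15 min, cooled, A532 read. % inhibition against blank.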

[10] = Antioxidant activity assessed as trolox equivalents of cupric reducing antioxidant capacity after 30 mins; format: functional
Outline: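 Mix of 1 ml CuCl2 (10 mM), 1 ml ethanolic neocuproine (7.5 mM), 1 ml ammonium acetate buffer (pH 7.0, 1 M), 1 ml compound or standard solution and 0.1 ml water, total 4.1 ml. A450 read after 30 min against reagent blank. TEAC = ε test/ε Trolox.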

Mus musculus [11] = assay: Acute toxicity in Swiss albino mouse assessed as gross behavioral changes up to 1500 mg/kg, po; format: organism-based; design: dose 1500 mg/kg, route oral; conditions: in vivo
Outline: (§2)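 Swiss albino mice (6–8 weeks, 25–30 g) were dosed orally at 500, 1000 or 1500 mg/kg, following OECD guidelines. Body weight, food and water intake, behavioural patterns and mortality were recorded and compared with a control group.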

Bacillus subtilis [12] = assay: Antimicrobial activity against Bacillus subtilis MTCC 441 at 0.02 ml of 1 mg/ml after 24 hrs by cup plate method; format: functional; conditions: MTCC 441, 24 h, read-out: DIZ; outline: as §1
Candida albicans [13] = assay: Antimicrobial activity against Candida albicans MTCC 227 at 0.02 ml of 1 mg/ml after 24 hrs by cup plate method; format: functional; conditions: MTCC 227, 24 h, read-out: DIZ; outline: as §1
Aspergillus niger [14] = assay: Antimicrobial activity against Aspergillus niger MTCC 292 at 0.02 ml of 1 mg/ml after 24 hrs by cup plate method; format: functional; conditions: MTCC 292, 24 h, read-out: DIZ; outline: as §1
Mus musculus [15] = assay: Acute toxicity in Swiss albino mouse assessed as mortality up to 1500 mg/kg, po; format: organism-based; design: dose 1500 mg/kg, route oral; conditions: in vivo; outline: as §2
Staphylococcus aureus [16] = assay: Antimicrobial activity against Staphylococcus aureus MTCC 96 at 200 ug/ml after 24 hrs by cup plate method; format: functional; conditions: MTCC 96, 24 h, read-out: DIZ
Bacillus subtilis [17] = assay: Antimicrobial activity against Bacillus subtilis MTCC 441 at 200 ug/ml after 24 hrs by cup plate method; format: functional; conditions: MTCC 441, 24 h, read-out: DIZ
Pseudomonas aeruginosa [18] = assay: Antimicrobial activity against Pseudomonas aeruginosa MTCC 1688 at 200 ug/ml after 24 hrs by cup plate method; format: functional; conditions: MTCC 1688, 24 h, read-out: DIZ
Escherichia coli [19] = assay: Antimicrobial activity against Escherichia coli ESS 2231 at 200 ug/ml after 24 hrs by cup plate method; format: functional; conditions: ESS 2231, 24 h, read-out: DIZ

Structure (SMILES): OC(Cn1cncn1)(Cn1cncn1)c1ccc(F)cc1F [FLUCONAZOLE]
- zone of inhibition at 500 µg/mL (Aspergillus niger [1]): 24 mm
- zone of inhibition at 500 µg/mL (Candida albicans [2]): 23.2 mm

Structure (SMILES): O=C(NCC(=O)N(C(=O)NC1CCCCC1)C1CCCCC1)/C(=C\c1ccc(O)cc1)NC(=O)c1ccccc1
- inhibition in vivo at 100 mg/kg (Mus musculus [3]): 27.6%
- pIC50 (Brain): 4.18
- LC50 at 24 h [4]: 9.1 µg/mL (≈ 16.6 µM)
- zone of inhibition at 1000 µg/mL (Escherichia coli [5]): 19.8 mm
- pIC50 [6]: 4.29
- zone of inhibition at 1000 µg/mL (Staphylococcus aureus [7]): 13.4 mm
- zone of inhibition at 1000 µg/mL (Pseudomonas aeruginosa [8]): 18.5 mm
- inhibition in vivo at 100 mg/kg (Rattus norvegicus): 31.5%
- pIC50 [9]: 4.13
- TEAC (Trolox equivalents) [10]: 2.91
- Activity (Mus musculus [11]): Non-toxic
- zone of inhibition at 1000 µg/mL (Bacillus subtilis [12]): 22.4 mm
- zone of inhibition at 1000 µg/mL (Candida albicans [13]): 13.2 mm
- zone of inhibition at 1000 µg/mL (Aspergillus niger [14]): 12.4 mm
- Activity (Mus musculus [15]): Non-toxic

Structure (SMILES): O=C(NC(CS)C(=O)N(C(=O)NC1CCCCC1)C1CCCCC1)/C(=C\c1ccccc1)NC(=O)c1ccccc1 (stereo unspecified)
- inhibition in vivo at 100 mg/kg (Mus musculus [3]): 56.8%
- pIC50 (Brain): 4.23
- LC50 at 24 h [4]: 3.53 µg/mL (≈ 6.12 µM)
- zone of inhibition at 1000 µg/mL (Escherichia coli [5]): 25.8 mm
- pIC50 [6]: 4.35
- zone of inhibition at 1000 µg/mL (Staphylococcus aureus [7]): 24.4 mm
- zone of inhibition at 1000 µg/mL (Pseudomonas aeruginosa [8]): 20.6 mm
- inhibition in vivo at 100 mg/kg (Rattus norvegicus): 43.4%
- pIC50 [9]: 4.19
- TEAC (Trolox equivalents) [10]: 3.84
- Activity (Mus musculus [11]): Non-toxic
- zone of inhibition at 1000 µg/mL (Bacillus subtilis [12]): 23.2 mm
- zone of inhibition at 1000 µg/mL (Candida albicans [13]): 17.4 mm
- zone of inhibition at 1000 µg/mL (Aspergillus niger [14]): 18.3 mm
- Activity (Mus musculus [15]): Non-toxic

Structure (SMILES): O=C(NC(CS)C(=O)N(C(=O)NC1CCCCC1)C1CCCCC1)/C(=C\c1ccc(Cl)cc1)NC(=O)c1ccccc1 (stereo unspecified)
- inhibition in vivo at 100 mg/kg (Mus musculus [3]): 40.8%
- pIC50 (Brain): 4.22
- LC50 at 24 h [4]: 10 µg/mL (≈ 16.4 µM)
- zone of inhibition at 1000 µg/mL (Escherichia coli [5]): 18.3 mm
- pIC50 [6]: 4.24
- zone of inhibition at 1000 µg/mL (Staphylococcus aureus [7]): 16.5 mm
- zone of inhibition at 1000 µg/mL (Pseudomonas aeruginosa [8]): 17.4 mm
- inhibition in vivo at 100 mg/kg (Rattus norvegicus): 22.8%
- pIC50 [9]: 4.18
- TEAC (Trolox equivalents) [10]: 2.65
- Activity (Mus musculus [11]): Non-toxic
- zone of inhibition at 1000 µg/mL (Bacillus subtilis [12]): 18.4 mm
- zone of inhibition at 1000 µg/mL (Candida albicans [13]): 13.5 mm
- zone of inhibition at 1000 µg/mL (Aspergillus niger [14]): 21.2 mm
- Activity (Mus musculus [15]): Non-toxic

Structure (SMILES): O=C(NCC(=O)N(C(=O)NC1CCCCC1)C1CCCCC1)/C(=C\c1ccccc1)NC(=O)c1ccccc1
- inhibition in vivo at 100 mg/kg (Mus musculus [3]): 54%
- pIC50 (Brain): 4.23
- LC50 at 24 h [4]: 6.02 µg/mL (≈ 11.3 µM)
- zone of inhibition at 1000 µg/mL (Escherichia coli [5]): 20.2 mm
- pIC50 [6]: 4.30
- zone of inhibition at 1000 µg/mL (Staphylococcus aureus [7]): 18.1 mm
- zone of inhibition at 1000 µg/mL (Pseudomonas aeruginosa [8]): 19.4 mm
- inhibition in vivo at 100 mg/kg (Rattus norvegicus): 35.5%
- pIC50 [9]: 4.24
- TEAC (Trolox equivalents) [10]: 0.89
- Activity (Mus musculus [11]): Non-toxic
- zone of inhibition at 1000 µg/mL (Bacillus subtilis [12]): 19.2 mm
- zone of inhibition at 1000 µg/mL (Candida albicans [13]): 20.7 mm
- zone of inhibition at 1000 µg/mL (Aspergillus niger [14]): 19.1 mm
- Activity (Mus musculus [15]): Non-toxic

Structure (SMILES): CC1(C)S[C@@H]2[C@H](NC(=O)[C@H](N)c3ccc(O)cc3)C(=O)N2[C@H]1C(=O)O [AMOXICILLIN]
- zone of inhibition at 200 µg/mL (Staphylococcus aureus [16]): 22 mm
- zone of inhibition at 200 µg/mL (Bacillus subtilis [17]): 21.2 mm
- zone of inhibition at 200 µg/mL (Pseudomonas aeruginosa [18]): 21.4 mm
- zone of inhibition at 200 µg/mL (Escherichia coli [19]): 22.6 mm
